Here are results for three compounds from paper PMC1915607 (Investigational New Drugs, 2007).

For series [1] the following is noted: phase I dose escalation study, 11 patients, 40 mg/m^2; cited from earlier work.
The nature of series [2]: Urinary and faecal recovery. As to conditions: for Radioactivity U/F ratio (urinary recovery relative to faecal recovery) / Recovery of ixabepilone in urine: 0–168 h; for Recovery of ixabepilone in urine: unchanged ixabepilone. The class given is in vivo, human.
A short description of series [3]: Plasma pharmacokinetics of unchanged ixabepilone. The class given is in vivo, human. A digest of the protocol: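 Eight advanced-cancer patients received a single 3 h IV infusion of 70 mg, 80 nCi [14C]-labelled test compound in Cremophor EL:ethanol diluted in Lactated Ringer's, with oral H1/H2 premedication. Blood was drawn 0–168 h and plasma was stored below −20°C. Parent was measured by isocratic LC-ESI-MS/MS (standard curve 2–500 ng/ml). Non-compartmental analysis gave AUCinf, CL=dose/AUCinf, and infusion-corrected Vss.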

Series [4] is described as follows: Plasma pseudopharmacokinetics of total radioactivity. The class given is in vivo, human. Summed up: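 Same dosing, with separate, simultaneous plasma samples taken to 168 h. Total radioactivity was measured by AMS after combustion with CuO at 900°C and graphitisation at 500–550°C. Natural 14C background was subtracted, and values were converted to equivalents via carbon content and specific activity. Quantitation limit was <4 DPM/ml. Non-compartmental pseudo-parameters were derived, and AUClast ratio = parent AUClast / TRA AUClast. Outliers were assessed by Dixon's Q test.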

Series [5] is described as follows: Stability of [14C]-labelled ixabepilone. The class given is physicochemical.
For series [6] the following is noted: phase II, cited from earlier work.
For the next series, the system named is CYP3A4/5. The note with it: cited from earlier work.
The conditions of series [7]: literature value, no reference given, cited from earlier work.
[8] abbreviates: inter-patient variability, flat 70 mg dose, this study.
The mark [9] stands for this setting: plasma, individual patients 1-8, 3 h iv infusion 70 mg.

Several values for one entry are separate records, joined by “and”; a condition that tells them apart may be missing. Identical values can stand only once. Like-named read-outs stand apart in the source and are kept apart here. Marks after values point to notes of the source that are not given here.

For orientation: clearance means a measure of how efficiently the substance is removed, as volume per time. A low value points to a low capacity for elimination. What is called Vd is the apparent volume that relates the amount in the body to the concentration in plasma or blood. A lower Vd goes with little distribution into tissue.

As for `C/C(=C\c1csc(C)n1)[C@@H]1C[C@@H]2O[C@]2(C)CCC[C@H](C)[C@H](O)[C@@H](C)C(=O)C(C)(C)[C@@H](O)CC(=O)N1` [ixabepilone, 15-desoxy-15-aza-epothilone B], the “Coefficient of variation for AUCinf of ixabepilone” value is given as 46% in series [1] and 24% in series [3] (setting [8]). Also, the “Coefficient of variation for Cl of ixabepilone” value is on record as 38% in series [1] and 21% in series [3] (setting [8]). Also, the “Radioactivity U/F ratio (urinary recovery relative to faecal recovery)” value in series [2] (individual patients 1-8) is 0.48 and 0.29 and 3.05 and 0.24 and 0.31 and 0.39 and 1.97 and 0.30; in series [2] (mean, patients 4 and 8 not included), 0.33^b. Further, the “Recovery of ixabepilone in urine” value in series [2] (individual patients 1-8) was 4.0 % of dose and 6.12 % of dose and 6.03 % of dose and 4.02 % of dose and 5.07 % of dose and 4.66 % of dose and 7.76 % of dose and 3.32 % of dose and 5.46 % of dose; in series [2] (mean of 8 patients), 5.30 % of dose. Further, the “Urinary radioactivity excreted in the first 24 h” value in series [2] (first 24 h) is given as 17 % of dose. The “Ixabepilone Clrenal” value in series [2] (individual patients 1-8) was 1.98 L/h and 1.87 L/h and 1.46 L/h and 1.16 L/h and 1.19 L/h and 1.92 L/h and 0.61 L/h and 1.58 L/h. The “Share of total urinary ixabepilone excreted in the first 24 h” value in series [2] (of total urinary ixabepilone) was found to be 76%. The “Share of total urinary radioactivity excreted in the first 24 h” value in series [2] (of total urinary radioactivity) stood at 65%. In addition, in series [3] (3 h infusion, in words), the “Time to maximum plasma concentration” value is recorded as “around the end of infusion”. The same compound gave a clearance in series [3] (human, plasma, intravenous, 70 mg, Ixabepilone Cl, mean of 8 patients) of 422 mL/min. The distribution volume (Vd) in series [3] (human, plasma, intravenous, 70 mg, Ixabepilone Vss, plasma, mean of 8 patients) stood at 1150 L. Also, the Half-life in series [3] (human, plasma, intravenous, 70 mg, Ixabepilone t1/2, plasma, mean of 8 patients) was > 50 h. In addition, the “Ixabepilone AUCinf” value in series [3] (setting [9]) was 2220 ng·h/mL and 3350 ng·h/mL and 2970 ng·h/mL and 2990 ng·h/mL and 4320 ng·h/mL and 2520 ng·h/mL and 2290 ng·h/mL. Also, the “Ixabepilone AUClast” value in series [3] (setting [9]) was 1930 ng·h/mL and 3060 ng·h/mL and 2750 ng·h/mL and 2830 ng·h/mL and 3820 ng·h/mL and 2420 ng·h/mL and 2170 ng·h/mL. In addition, in series [3] (setting [9]), the “Ixabepilone Cl” value was 31.6 L/h and 20.9 L/h and 23.6 L/h and 23.4 L/h and 16.2 L/h and 27.8 L/h and 30.5 L/h. Moreover, the “Ixabepilone Vss” value in series [3] (setting [9]) is 1520 L and 1635 L and 1275 L and 1174 L and 929 L and 1027 L and 756 L and 912 L. In addition, the “Ixabepilone t1/2” value in series [3] (setting [9]) was 71.5 h and 47.2 h and 51.7 h and 53.0 h and 67.4 h and 23.5 h and 36.7 h. Further, the “Initial distribution phase, duration” value in series [3] (unchanged ixabepilone in plasma) and in series [4] (TRA in plasma) was “approximately 10 h” each time. Moreover, in series [4] (plasma, individual patients 1-8, patient 1 outlier), the “AUClast ratio (AUClast ixabepilone / AUClast TRA)” value was 0.26 and 0.06 and 1.62^b and 0.25 and 0.19 and 0.12 and 0.18. Besides, the “Stability of labelled drug (autoradiolysis)” value is on record as “very unstable” in series [5] (conventional [14C]-levels (100 μCi in a typical human radio-tracer study)), “unstable” in series [5] (specific activity of 1.5 μCi/mg) and “stable” in series [5] (specific activity of less than 10 nCi/mg). Further, the Response rate is 33% in series [6] (hormone-refractory metastatic prostate cancer); 12–44% in series [6] (metastatic breast cancer, 6 to 40 mg/m^2 iv over 1 to 3 h); 14% in series [6] (metastatic renal cell carcinoma); 14% in series [6] (non-small cell lung cancer). In addition, the CYP3A4/5 substrate entry in the series with CYP3A4/5 is given as “CYP3A4/5 substrate”.

For `CC[C@]1(O)C[C@H]2CN(CCc3c([nH]c4ccccc34)[C@@](C(=O)OC)(c3cc4c(cc3OC)N(C=O)[C@H]3[C@@](O)(C(=O)OC)[C@H](OC(C)=O)[C@]5(CC)C=CCN6CC[C@]43[C@@H]65)C2)C1` [vincristine], the Half-life entry in series [7] (in words) is “several days”.

Take `CC[C@]1(O)C[C@@H]2CN(CCc3c([nH]c4ccccc34)[C@@](C(=O)OC)(c3cc4c(cc3OC)N(C)[C@H]3[C@@](O)(C(N)=O)[C@H](O)[C@]5(CC)C=CCN6CC[C@]43[C@@H]65)C2)C1` [vindesine]: in series [7], the Half-life is 12 to 42 h.
